ChEMBL document CHEMBL3351550, “Synthesis and antiangiogenic activity of 6-amido-2,4,5-trimethylpyridin-3-ols” (2014)

Key:
Chorioallantoic membrane [1] = assay: Antiangiogenic activity in chicken chorioallantoic membrane assessed as inhibition of VEGF-induced blood vessel formation treated 30 mins after VEGF addition measured after 3 days; format: functional, cell membranes; conditions: Gallus gallus
How it was run: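 VEGF (20 ng/CAM)-induced angiogenesis on chick embryo CAM, with compound applied afterwards on a disk. New vessel branch points under the disk were counted at several doses, mean ± SEM, n at least six. ID50 taken from dose-response curves.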

Chorioallantoic membrane [2] = assay: Antiangiogenic activity in chicken chorioallantoic membrane assessed as inhibition of VEGF-induced blood vessel formation at 0.01 nmol/CAM treated 30 mins after VEGF addition measured after 3 days relative to control; format: functional, cell membranes; conditions: Gallus gallus
How it was run: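 Chick embryo CAM; angiogenesis induced with VEGF (20 ng/CAM) before compound. Compound stock diluted in PBS to 1.0 μM, 10 μL applied to a disk on the CAM, giving 0.01 nmol/CAM. Read-out is the number of new blood vessel branch points in the area under the disk, compared against VEGF-treated CAMs.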

Chorioallantoic membrane [3] = assay: Antiangiogenic activity in human A549 cells inoculated with chicken chorioallantoic membrane assessed as inhibition of blood vessel branch points around tumor at 0.1 pmol/CAM after 5 days; format: functional, Gallus gallus
How it was run: (§1)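 A549 human lung cancer cells (2×10^6 cells/CAM) in Matrigel implanted on top of the CAM, with compound given once at implantation. New vessel branch points around the tumor were counted as for the VEGF CAM assay. Inhibition is relative to untreated CAMs, mean ± S.E.M. of at least six embryos.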

A549 [4] = assay: Antitumor activity in human A549 cells inoculated with chicken chorioallantoic membrane assessed as inhibition of tumor weight at 0.1 pmol/CAM after 5 days; format: functional
How it was run: (§2)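 A549 cells (2×10^6 cells/CAM) in Matrigel inoculated onto chick CAM and treated once with compound at implantation. The tumor mass grown on the CAM was excised and weighed, and inhibition is relative to untreated controls, means ± S.E.M., at least six embryos.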

Chorioallantoic membrane [5] = assay: Antiangiogenic activity in human A549 cells inoculated with chicken chorioallantoic membrane assessed as inhibition of blood vessel branch points around tumor at 1 pmol/CAM after 5 days; format: functional, Gallus gallus; how it was run: as §1
A549 [6] = assay: Antitumor activity in human A549 cells inoculated with chicken chorioallantoic membrane assessed as inhibition of tumor weight at 0.01 pmol/CAM after 5 days; format: functional; how it was run: as §2
A549 [7] = assay: Antitumor activity in human A549 cells inoculated with chicken chorioallantoic membrane assessed as inhibition of tumor weight at 1 pmol/CAM after 5 days; format: functional; how it was run: as §2
Chorioallantoic membrane [8] = assay: Antiangiogenic activity in human A549 cells inoculated with chicken chorioallantoic membrane assessed as inhibition of blood vessel branch points around tumor at 0.01 pmol/CAM after 5 days; format: functional, Gallus gallus; how it was run: as §1
A549 [9] = assay: Antitumor activity in human A549 cells inoculated with chicken chorioallantoic membrane assessed as inhibition of tumor weight at 0.001 pmol/CAM after 5 days; format: functional; how it was run: as §2

In the case of `CCN(CC)CCNC(=O)c1c(C)[nH]c(/C=C2\C(=O)Nc3ccc(F)cc32)c1C`, the ID50 (Chorioallantoic membrane [1]) is reported as 380 fmol and the inhibition (Chorioallantoic membrane [2]) is reported as 88.8%.

For `CN(C)c1ccc(/C=C2\C(=O)Nc3ccccc32)cc1`, the “inhibition (INH)” value (Chorioallantoic membrane [3]) was 25.1%, the “inhibition (INH)” value (A549 [4]) was 23.4% and the “inhibition (INH)” value (Chorioallantoic membrane [5]) was 36.2%. The ID50 (Chorioallantoic membrane [1]) was 39.7 fmol, the “inhibition (INH)” value (A549 [6]) was 16.2% and the inhibition (Chorioallantoic membrane [2]) was 78%. The “inhibition (INH)” value (A549 [7]) was 26.8% and the “inhibition (INH)” value (Chorioallantoic membrane [8]) was 20.8%.

Work on `Cc1nc(NC(=O)C2CCCCC2)c(C)c(C)c1O` yielded an inhibition (Chorioallantoic membrane [2]) of 76.3%.

`CCCCCCCCCCCCCCCC(=O)Nc1nc(C)c(O)c(C)c1C` gave an inhibition (Chorioallantoic membrane [2]) of 59.9%.

`CCCCCCCC(=O)Nc1nc(C)c(O)c(C)c1C` gave an inhibition (Chorioallantoic membrane [2]) of 74.7%.

In the case of `CC(=O)Nc1nc(C)c(O)c(C)c1C`, the “inhibition (INH)” value (A549 [4]) is reported as 37.9%, the ID50 (Chorioallantoic membrane [1]) is reported as 8.7 fmol and the “inhibition (INH)” value (A549 [6]) is reported as 34.2%. For the same compound, the “inhibition (INH)” value (A549 [9]) was 20.3%, the inhibition (Chorioallantoic membrane [2]) was 84.8% and the “inhibition (INH)” value (A549 [7]) was 47.7%.

`CC(=O)Nc1ccc(O)cc1` was tested, and the ID50 (Chorioallantoic membrane [1]) was 397 fmol and the inhibition (Chorioallantoic membrane [2]) was 77.9%.

For `Cc1nc(NC(=O)CCc2ccccc2)c(C)c(C)c1O`, the inhibition (Chorioallantoic membrane [2]) was 74.2%.

Work on `Cc1nc(NC(=O)c2ccccc2)c(C)c(C)c1O` yielded an inhibition (Chorioallantoic membrane [2]) of 77.3%.

In the case of `Cc1nc(NC(=O)C(C)C)c(C)c(C)c1O`, the inhibition (Chorioallantoic membrane [2]) is reported as 53.2%.

`Cc1nc(NC(=O)CC(C)C)c(C)c(C)c1O` gave an inhibition (Chorioallantoic membrane [2]) of 75.6%.

With `Cc1nc(NC(=O)c2ccc3c(c2)OCO3)c(C)c(C)c1O` the inhibition (Chorioallantoic membrane [2]) was 64.8%.

In the case of `Cc1nc(NC(=O)C(C)(C)C)c(C)c(C)c1O`, the inhibition (Chorioallantoic membrane [2]) is reported as 73.2%.

`Cc1nc(NC(=O)c2cccc3ccccc23)c(C)c(C)c1O` showed an inhibition (Chorioallantoic membrane [2]) of 75.8%.

`Cc1nc(NC(=O)c2cccs2)c(C)c(C)c1O` showed an inhibition (Chorioallantoic membrane [2]) of 74.8%.

`Cc1nc(NC(=O)Cc2ccccc2)c(C)c(C)c1O` showed an inhibition (Chorioallantoic membrane [2]) of 69.6%.

`COc1ccc(C(=O)Nc2nc(C)c(O)c(C)c2C)cc1` was tested, and the inhibition (Chorioallantoic membrane [2]) was 69.7%.

`Cc1nc(NC(=O)c2ccc(F)cc2)c(C)c(C)c1O` was tested, and the inhibition (Chorioallantoic membrane [2]) was 75.3%.

With `CCCCCCCCCCCC(=O)Nc1nc(C)c(O)c(C)c1C` the “inhibition (INH)” value (A549 [4]) was 31.3%, the ID50 (Chorioallantoic membrane [1]) was 14.9 fmol and the “inhibition (INH)” value (A549 [6]) was 26%. The “inhibition (INH)” value (A549 [9]) was 21.7%, the inhibition (Chorioallantoic membrane [2]) was 57.4% and the “inhibition (INH)” value (A549 [7]) was 38.2%.

In the case of `Cc1nc(NC(=O)CCCCl)c(C)c(C)c1O`, the inhibition (Chorioallantoic membrane [2]) is reported as 70.2%.

With `Cc1nc(NC(=O)C2CCCC2)c(C)c(C)c1O` the “inhibition (INH)” value (A549 [4]) was 45.1%, the ID50 (Chorioallantoic membrane [1]) was 3.6 fmol and the “inhibition (INH)” value (A549 [6]) was 24%. For the same compound, the “inhibition (INH)” value (A549 [9]) was 13.2%, the inhibition (Chorioallantoic membrane [2]) was 81.8% and the “inhibition (INH)” value (A549 [7]) was 62.7%.

`Cc1nc(NC(=O)c2ccc(C(C)(C)C)cc2)c(C)c(C)c1O` was tested, and the inhibition (Chorioallantoic membrane [2]) was 74.2%.
